Data taken from ChEMBL document CHEMBL1144663, “1-Aryl-tetrahydroisoquinoline analogs as active anti-HIV agents in vitro” (Bioorg Med Chem Lett, 2008).
Values after ≈ are worked out from the molar mass of the structure shown.

Experiments:
[1] = Selectivity index, ratio of CC50 for C8166 cells to EC50 for HIV1 3B; type: functional
How it was run: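 Ratio of CC50 (MTT, uninfected C8166, 72 h) to EC50 (syncytium reduction, HIV-1 IIIB-infected C8166, MOI 0.06, 3 days), both determined in this work.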

[2] = system: Human immunodeficiency virus 1; assay: Antiviral activity against HIV1 3B in C8166 cells by syncytium reduction assay; type: functional, organism-based; details: Human immunodeficiency virus 1, 3B
How it was run: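 C8166 cells (4 × 10⁵/mL) exposed to serial compound concentrations and infected with HIV-1 IIIB at MOI 0.06; zidovudine positive control. After 3 days of culture, syncytia counted per well by inverted microscopy; percent inhibition versus infected untreated control; EC50 is concentration protecting cells from viral cytopathogenicity by 50%.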

[3] = Cytotoxicity against human C8166 cells after 72 hrs by MTT method; type: cell-based
How it was run: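 Supernatant discarded, MTT (5 mg/mL in PBS) added for 4 h, formazan dissolved in 50% DMF–20% SDS, absorbance 595/630 nm. CC50 (50% reduction of viable cells) taken from dose–response curve.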

[4] = biological target: Human immunodeficiency virus type 1 reverse transcriptase (Human immunodeficiency virus 1) (UniProt Q72547); assay: Inhibition of HIV1 recombinant reverse transcriptase at 210 ug/ml
[5] = biological target: Human immunodeficiency virus type 1 reverse transcriptase (Human immunodeficiency virus 1) (UniProt Q72547); assay: Inhibition of HIV1 recombinant reverse transcriptase at 200 ug/ml
[6] = system: Human immunodeficiency virus; assay: Inhibition of HIV replication in H9 cells; type: functional, organism-based; details: Human immunodeficiency virus 1, H9

| SMILES | Ratio CC50/EC50 [1] | EC50 [2] [µM] | CC50 at 72 h [3] [µM] | Inhibition [4] [%] | Inhibition [5] [%] | EC50 [6] [µg/mL] |
| --- | --- | --- | --- | --- | --- | --- |
| COc1cc2c(cc1OC)C(c1ccccn1)NCC2 (centres undefined) | 2.8 | 171 | 444 | – | – | – |
| Oc1cc2c(cc1O)C(c1ccccc1Br)NCC2 (centres undefined) | >26 | 23.7 | > 625 | – | – | – |
| Oc1cc2c(cc1O)C(c1ccc(Br)cc1)NCC2 (centres undefined) | >18 | 36.2 | > 625 | – | – | – |
| CC1NCCc2ccc(O)c(O)c21 (centres undefined) | – | – | – | 48 | – | – |
| Oc1cc2c(cc1O)C(c1cccc(Br)c1)NCC2 (centres undefined) | >12 | 53.5 | > 625 | – | – | – |
| Cc1cn([C@H]2C[C@H](N=[N+]=[N-])[C@@H](CO)O2)c(=O)[nH]c1=O [ZIDOVUDINE] | >68091 | 0.011 | > 749 | – | – | – |
| COc1cc2c(cc1OC)C(c1ccccc1)NCC2 (centres undefined) | 2.4 | 120 | 294 | – | – | – |
| COc1cc2c(cc1OC)C(c1ccc(C(F)(F)F)cc1)NCC2 (centres undefined) | <1 | 27.8 | 30.9 | – | – | – |
| Oc1cc2c(cc1O)C(c1cccc3ccccc13)NCC2 (centres undefined) | 1.9 | 33.2 | 47.4 | – | – | – |
| Oc1cc2c(cc1O)C(c1ccc(C(F)(F)F)cc1)NCC2 (centres undefined) | 1.5 | 27.6 | 42.3 | – | – | – |
| Oc1cc2c(cc1O)C(c1ccc3ccccc3c1)NCC2 (centres undefined) | >130 | 5.3 | > 687 | – | 30 | – |
| Cc1ccc(C2NCCc3cc(O)c(O)cc32)cc1 (centres undefined) | >95 | 8.2 | > 784 | – | 28 | – |
| Oc1cc2c(cc1O)C(c1ccco1)NCC2 (centres undefined) | >14 | 61.7 | > 866 | – | – | – |
| Oc1cc2c(cc1O)C(c1cccc(Cl)c1)NCC2 (centres undefined) | >159 | 4.6 | > 727 | – | 20 | – |
| CC1NCCc2cc(O)c(O)cc21 (centres undefined) | – | – | – | – | – | 0.117 (≈ 0.653 µM) |
| COc1ccc(C2NCCc3cc(OC)c(OC)cc32)cc1 (centres undefined) | 2.5 | 127 | 312 | – | – | – |
| Oc1cc2c(cc1O)C(c1ccccc1)NCC2 (centres undefined) | >12 | 67.3 | > 830 | – | – | – |
| COc1cc2c(cc1OC)C(c1cccc(Br)c1)NCC2 (centres undefined) | 2.4 | 43.5 | 107 | – | – | – |
| COc1ccccc1C1NCCc2cc(O)c(O)cc21 (centres undefined) | >18 | 42.2 | > 738 | – | – | – |
| N#Cc1ccc(C2NCCc3cc(O)c(O)cc32)cc1 (centres undefined) | >14 | 53.7 | > 752 | – | – | – |

| SMILES | Ratio CC50/EC50 [1] | EC50 [2] [µM] | CC50 at 72 h [3] [µM] | Inhibition [4] [%] | Inhibition [5] [%] | EC50 [6] [µg/mL] |
| --- | --- | --- | --- | --- | --- | --- |
| COc1cc2c(cc1OC)C(c1cccc3ccccc13)NCC2 (centres undefined) | 2.9 | 22.6 | 64.8 | – | – | – |
| Oc1cc2c(cc1O)C(c1ccccc1Cl)NCC2 (centres undefined) | >14 | 51.8 | > 727 | – | – | – |
| COc1cc2c(cc1OC)C(c1ccccc1OC)NCC2 (centres undefined) | 12 | 45.9 | 555 | – | – | – |
| COc1cc2c(cc1OC)C(c1ccc(Br)cc1)NCC2 (centres undefined) | 2.2 | 16.9 | 37.9 | – | – | – |
| COc1ccc(C2NCCc3cc(OC)c(OC)cc32)c(OC)c1 (centres undefined) | 5.2 | 43.8 | 227 | – | – | – |
| COc1ccc(C2NCCc3cc(O)c(O)cc32)c(OC)c1 (centres undefined) | >14 | 46.5 | > 664 | – | – | – |
| COc1cc2c(cc1OC)C(c1cccc(Cl)c1)NCC2 (centres undefined) | 5.9 | 31.8 | 184 | – | – | – |
| COc1cc2c(cc1OC)C(c1ccco1)NCC2 (centres undefined) | 3.8 | 152 | 572 | – | – | – |
| COc1cc2c(cc1O)[C@@H](Cc1ccc(O)cc1)NCC2 | – | – | – | – | – | 0.8 (≈ 2.8 µM) |
| Oc1cc2c(cc1O)C(c1ccccc1F)NCC2 (centres undefined) | >13 | 58.4 | > 772 | – | – | – |
| COc1cc2c(cc1OC)C(c1ccccc1F)NCC2 (centres undefined) | 2.8 | 69 | 175 | – | – | – |
| Cc1ccccc1C1NCCc2cc(O)c(O)cc21 (centres undefined) | >13 | 61.9 | > 784 | – | – | – |
| COc1cc2c(cc1OC)C(c1ccc(C)cc1)NCC2 (centres undefined) | 4.2 | 67.3 | 281 | – | – | – |
| COc1cc2c(cc1OC)C(c1ccccc1C)NCC2 (centres undefined) | 4.6 | 42.5 | 197 | – | – | – |
| COc1ccc(C2NCCc3cc(O)c(O)cc32)cc1 (centres undefined) | >22 | 34.1 | > 738 | – | – | – |
| Oc1cc2c(cc1O)C(c1ccccn1)NCC2 (centres undefined) | >11 | 48.4 | > 826 | – | – | – |
| COc1cc2c(cc1OC)C(c1ccc3ccccc3c1)NCC2 (centres undefined) | 7.9 | 6.9 | 54.6 | – | – | – |
| COc1cc2c(cc1OC)C(c1ccccc1Cl)NCC2 (centres undefined) | 4.3 | 58.4 | 249 | – | – | – |
| COc1cc2c(cc1OC)C(c1ccccc1Br)NCC2 (centres undefined) | 2.8 | 31.3 | 89 | – | – | – |
